The results in this text go back to ChEMBL document CHEMBL5321203, “8-Amide and 8-carbamate substitution patterns as modulators of 7-hydroxy-4-methylcoumarin's antidepressant profile: Synthesis, biological evaluation and docking studies” (Eur J Med Chem, 2023).

In data set [1] the target is T1, Amine oxidase [flavin-containing] B (Homo sapiens, UniProt P27338).
T1 sequence (P27338 whole entry): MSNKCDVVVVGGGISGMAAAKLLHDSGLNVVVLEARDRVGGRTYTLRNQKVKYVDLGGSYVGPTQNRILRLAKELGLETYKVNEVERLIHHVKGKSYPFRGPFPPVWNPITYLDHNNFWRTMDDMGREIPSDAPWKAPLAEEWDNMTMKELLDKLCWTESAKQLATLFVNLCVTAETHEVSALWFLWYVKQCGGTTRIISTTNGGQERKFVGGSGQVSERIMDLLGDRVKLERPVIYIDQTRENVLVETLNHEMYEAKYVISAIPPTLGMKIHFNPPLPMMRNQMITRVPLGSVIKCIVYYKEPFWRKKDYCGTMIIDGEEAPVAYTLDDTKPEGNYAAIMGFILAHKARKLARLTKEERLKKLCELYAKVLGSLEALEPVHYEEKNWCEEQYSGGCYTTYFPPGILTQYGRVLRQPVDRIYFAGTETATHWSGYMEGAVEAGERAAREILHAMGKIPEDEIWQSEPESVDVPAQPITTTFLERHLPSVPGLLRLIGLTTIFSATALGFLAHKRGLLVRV
Briefly: Inhibition of recombinant human MAO-B expressed in baculovirus infected BTITN-5B1-4 insect cells using p-tyramine as substrate at 100 uM incubated for 10 mins followed by substrate addition measured after 15 mins by Amplex Red assay. The following applies: bti-tn-5b1-4, 25 min.

In data set [2] the target is T2, Amine oxidase [flavin-containing] A (Homo sapiens, UniProt P21397).
T2 sequence (P21397 whole entry): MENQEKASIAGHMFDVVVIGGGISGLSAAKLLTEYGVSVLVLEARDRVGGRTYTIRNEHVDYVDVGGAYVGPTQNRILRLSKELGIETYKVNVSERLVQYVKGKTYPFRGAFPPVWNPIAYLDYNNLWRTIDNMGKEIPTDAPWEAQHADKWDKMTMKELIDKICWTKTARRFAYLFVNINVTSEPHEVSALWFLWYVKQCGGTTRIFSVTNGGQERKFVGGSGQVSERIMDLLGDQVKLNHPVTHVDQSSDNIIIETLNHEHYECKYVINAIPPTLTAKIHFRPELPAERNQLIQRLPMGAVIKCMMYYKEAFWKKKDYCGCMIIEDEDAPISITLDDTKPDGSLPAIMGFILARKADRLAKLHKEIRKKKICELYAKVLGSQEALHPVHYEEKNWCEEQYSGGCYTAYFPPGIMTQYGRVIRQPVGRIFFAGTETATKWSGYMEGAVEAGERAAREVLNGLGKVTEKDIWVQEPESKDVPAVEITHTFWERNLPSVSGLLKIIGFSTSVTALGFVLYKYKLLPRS
Briefly: Inhibition of recombinant human MAO-A expressed in baculovirus infected BTITN-5B1-4 insect cells using p-tyramine as substrate at 100 uM incubated for 10 mins followed by substrate addition measured after 15 mins by Amplex Red assay. The following applies: bti-tn-5b1-4, 25 min. Summed up: (§1)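 Microsomal hMAO-A from baculovirus-infected BTI-TN 5B1-4 cells, 1.1 μg protein, in 0.05 M sodium phosphate pH 7.4, preincubated with compound 10 min at 37 °C. Started with 200 μM Amplex Red, 1 U/mL HRP and 1 mM p-tyramine (final). Resorufin fluorescence (ex 545/em 590 nm) read over 15 min at 37 °C; background without enzyme subtracted; vehicle controls run.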

Data set [3] addresses T1, Amine oxidase [flavin-containing] B. The data set can be described thus: Inhibition of recombinant human MAO-B expressed in baculovirus infected BTITN-5B1-4 insect cells using p-tyramine as substrate incubated for 10 mins followed by substrate addition measured after 15 mins by Amplex Red assay. Further details: species or system BTI-TN-5B1-4.
Data set [4] has the same target. Briefly: Inhibition of recombinant human MAO-B expressed in baculovirus infected BTITN-5B1-4 insect cells using p-tyramine as substrate at 100 uM incubated for 10 mins followed by substrate addition measured after 15 mins by Amplex Red assay relative to control. The following applies: BTI-TN-5B1-4, human, 25 min.
For data set [5], the target named is T2, Amine oxidase [flavin-containing] A. Briefly: Inhibition of recombinant human MAO-A expressed in baculovirus infected BTITN-5B1-4 insect cells using p-tyramine as substrate incubated for 10 mins followed by substrate addition measured after 15 mins by Amplex Red assay. Details: species or system BTI-TN-5B1-4.
Data set [6] has the same target. The data set can be described thus: Inhibition of recombinant human MAO-A expressed in baculovirus infected BTITN-5B1-4 insect cells using p-tyramine as substrate at 100 uM incubated for 10 mins followed by substrate addition measured after 15 mins by Amplex Red assay relative to control. The following applies: BTI-TN-5B1-4, human, 25 min. Summed up:
as §1

The nature of data set [7]: Metabolic stability in human liver microsomes assessed as intrinsic clearance at 1 uM measured upto 60 mins by UPLC-MS/MS analysis. Format: ADME, Microsome. The following applies: read-out: CLH. (Liver microsomes are vesicles of endoplasmic reticulum, rich in cytochrome P450 enzymes.)
The nature of data set [8]: Metabolic stability in mouse liver microsomes assessed as compound remaining at 1 uM measured upto 60 mins by UPLC-MS/MS analysis. The following applies: read-out: Stability. Format: ADME, Microsome.
The nature of data set [9]: Chemical stability of compound in NaHCO3/Na2CO3 at pH 10.4 assessed as compound remaining at 10 uM incubated overnight by UPLC-MS/MS analysis. The following applies: NaHCO3/Na2CO3 buffer, read-out: Stability. Format: physicochemical. In outline:
(§2)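 Overnight incubation at room temperature, 10 μM final. Buffers: pH 3.5 CH₃COONa/CH₃COOH 0.1 M; pH 7.4 NaH₂PO₄/NaHPO₄ 10 mM; pH 10.4 NaHCO₃/Na₂CO₃ 0.5 M. Aliquots taken at t = 0 and after incubation, analysed by UPLC-MS/MS; expressed as % remaining.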

Data set [10] can be described thus: Metabolic stability in human liver microsomes assessed as compound remaining at 1 uM measured upto 60 mins by UPLC-MS/MS analysis. The format is ADME, Microsome. The following applies: read-out: Stability.
Data set [11] is described as follows: Metabolic stability in mouse liver microsomes assessed as intrinsic clearance at 1 uM measured upto 60 mins by UPLC-MS/MS analysis. The following applies: read-out: CLH. The format is ADME, Microsome.
Data set [12] is described as follows: Chemical stability of compound in NaH2PO4/NaHPO4 at pH 7.4 assessed as compound remaining at 10 uM incubated overnight by UPLC-MS/MS analysis. Format: physicochemical. The following applies: NaH2PO4/NaHPO4 buffer, read-out: Stability. Summed up:
as §2

A short description of data set [13]: Chemical stability of compound in CH3COONa/CH3COOH at pH 3.5 assessed as compound remaining at 10 uM incubated overnight by UPLC-MS/MS analysis. Format: physicochemical. The following applies: CH3COONa/CH3COOH buffer, read-out: Stability. In outline:
as §2

The nature of data set [14]: Metabolic stability in human liver microsomes assessed as half life at 1 uM measured upto 60 mins by UPLC-MS/MS analysis. The format is ADME, Microsome.
The nature of data set [15]: Permeability coefficient of compound incubated for 120 mins by UV-Vis spectroscopy based PAMPA-BBB assay. (In PAMPA a lipid-coated filter parts donor from acceptor wells.)
A short description of data set [16]: Metabolic stability in mouse liver microsomes assessed as half life at 1 uM measured upto 60 mins by UPLC-MS/MS analysis. The format is ADME, Microsome.
In the next data set the test system is SH-SY5Y. Briefly: Neurotoxicity against human SH-SY5Y cells assessed as reduction in cell viability at 100 uM incubated for 24 hrs by MTT assay. The format is functional, cell-based. Summed up:
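SH-SY5Y cells in Ham's F12/EMEM 1:1 with 15% FBS, seeded at 2×10^5 cells/mL and grown 24 h. Treated with 100 μM compound (1% DMSO) for 24 h, then MTT for 2 h; formazan dissolved in DMSO and absorbance read at 540 nm. Viability as % of vehicle control; at least 3 experiments, ANOVA with Bonferroni test.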

pIC50: −log10 of the molar value. Activity calls are given as the source filed them.

In the case of `Cc1cc(=O)oc2c(NC(=O)OCC(C)C)c(O)ccc12`, the “inhibition (INH)” value in [1] and in [2] was “Not Active” in each case.

As for `COc1cc(C(=O)Nc2c(O)ccc3c(C)cc(=O)oc23)cc(OC)c1OC`, the pIC50 in data set [3] was 4.17. For the same compound, in [4], the inhibition at 100 µM was 50%. Besides, the “inhibition (INH)” value in data set [2] is “Not Active”.

Turning to `Cc1cc(=O)oc2c(NC(=O)OCc3ccccc3)c(O)ccc12`, the pIC50 in data set [5] is 4.76.

As to `Cc1cc(=O)oc2c(NC(=O)/C=C/c3ccccc3)c(O)ccc12`, in [5], the pIC50 was 7.66.

On to `Cc1cc(=O)oc2c(NC(=O)c3ccco3)c(O)ccc12`, for which the pIC50 in [3] is 4.76. For the same compound, the inhibition at 100 µM in [6] is 50%.

`CCC(=O)Nc1c(O)ccc2c(C)cc(=O)oc12`: in [3], the pIC50 was 4.28. Also, the “inhibition (INH)” value in data set [1] and in data set [2] was “Not Active” in each case.

`C=CC(=O)Nc1c(O)ccc2c(C)cc(=O)oc12`: the pIC50 in data set [3] was 4.79; in data set [5], 4.42.

As to `Cc1ccc(C(=O)Nc2c(O)ccc3c(C)cc(=O)oc23)cc1`, the microsomal CLint at 1 µM in data set [7] was found to be 196 µL/min/mg; in [11], 131 µL/min/mg. Besides, the remaining at 1 h, 1 µM in data set [8] amounted to 8.3%; in data set [10], 0.5%. Further, the remaining at 10 µM in data set [9] amounted to 118%; in data set [12], 113%; in data set [13], 98%. Further, the half-life at 1 µM in data set [14] was 6.84 min; in [16], 17.1 min. Moreover, the Papp at 2 h in [15] came out at 8.6 ×10⁻⁶ cm/s.

For the compound `Cc1cc(=O)oc2c(NC(=O)CC(C)(C)C)c(O)ccc12`, the pIC50 in [3] was 5.13. Further, the “inhibition (INH)” value in data set [2] is reported as “Not Active”.

With `Cc1cc(=O)oc2c(NC(=O)Oc3ccccc3)c(O)ccc12`, the “inhibition (INH)” value in [2] is reported as “Not Active”. Further, the result in the data set with SH-SY5Y was Active.

Turning to `Cc1cc(=O)oc2c(NC(=O)OCCl)c(O)ccc12`, the pIC50 in data set [5] is 5.04.

With `Cc1cc(=O)oc2c(NC(=O)CCl)c(O)ccc12`, the pIC50 in data set [3] is 4.07. In addition, the “inhibition (INH)” value in [2] is “Not Active”.

Consider `COC(=O)Nc1c(O)ccc2c(C)cc(=O)oc12`, for which the inhibition at 100 µM in data set [4] was 50%. The “inhibition (INH)” value in [2] was “Not Active”.

Consider `O=C(NCCN1CCOCC1)c1ccc(Cl)cc1` [MOCLOBEMIDE], for which, in data set [4], the inhibition at 100 µM was 50%.

For `CCOC(=O)Nc1c(O)ccc2c(C)cc(=O)oc12`, the “inhibition (INH)” value in data set [1] is “Not Active”. The Papp at 2 h in [15] came out at 4.9 ×10⁻⁶ cm/s.

For the compound `Cc1cc(=O)oc2c(NC(=O)OC(C)C)c(O)ccc12`, the pIC50 in data set [5] was 5.73.

For `Cc1cc(=O)oc2c(NC(=O)C(C)C)c(O)ccc12`, the pIC50 in data set [3] is 4.51. Moreover, the “inhibition (INH)” value in [1] and in data set [2] was “Not Active” throughout.

As a reminder, the pIC50 is the IC50 on a negative log10 scale, so that one unit is a factor of ten. The term inhibition denotes the relative decrease from the control value, in per cent. The term half-life denotes the time needed for the level to fall by half in the phase considered. One may read the Papp as the rate of passage across a membrane or cell layer, normalised by area and donor concentration. The low end stands for poor permeation, the high end for ready permeation.
